Calls of active or inactive are those of the source. No cut-off for these calls is given here. Bridge positions count the residues as written; N and C are the ends. Square brackets hold non-standard residues; d marks the D form. Peptide text beside a SMILES is read from it. Orn = NCCC[C@H](N)C(=O)O; Mpa = O=C(O)CCS
Assays:
Oxytocin receptor = target: T1, Oxytocin receptor (Rattus norvegicus, UniProt P70536); assay: Antagonism of OT-induced response at OT receptor in rat uterine strips; assay type: functional
T1 sequence (P70536 whole entry): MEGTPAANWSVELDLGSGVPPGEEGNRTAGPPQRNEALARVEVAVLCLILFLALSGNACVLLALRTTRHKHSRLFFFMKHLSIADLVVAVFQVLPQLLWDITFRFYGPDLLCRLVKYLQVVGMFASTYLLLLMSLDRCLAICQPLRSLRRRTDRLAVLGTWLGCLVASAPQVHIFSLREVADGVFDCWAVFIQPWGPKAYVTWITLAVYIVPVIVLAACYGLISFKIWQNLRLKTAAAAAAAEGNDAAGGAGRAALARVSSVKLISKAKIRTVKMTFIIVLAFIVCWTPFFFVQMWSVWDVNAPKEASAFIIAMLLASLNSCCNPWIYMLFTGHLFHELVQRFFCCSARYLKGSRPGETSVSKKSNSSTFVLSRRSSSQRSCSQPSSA

Rattus norvegicus [1] = assay: Antidiuretic effect measured as decrease in urine volume over control in water-loaded Sprague-Dawley rat at 10 mg/kg, po; assay type: functional; set-up: Activity: scale not given: the % may be the effect or the level left; conditions: for ED50: Rattus norvegicus, Sprague-Dawley, Urine; for Activity: dose 10 mg/kg
How it was run: (§1)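 Conscious water-loaded rats dosed orally; 30 min later stomachs gavaged with deionized water, 30 mL/kg. Urine collected over 4 h for volume; osmolality by cryoscopic osmometer; Na+, K+, Cl- by ion-selective electrodes. Expressed as percent change versus control at the stated dose (screening dose 10 mg/kg po).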

Vasopressin V2 receptor [2] = target: T2, Vasopressin V2 receptor (Homo sapiens, UniProt P30518); assay: Displacement of [3H]AVP from human V2 receptor transfected in LV2 cells; assay type: cell-based
T2 sequence (P30518 whole entry): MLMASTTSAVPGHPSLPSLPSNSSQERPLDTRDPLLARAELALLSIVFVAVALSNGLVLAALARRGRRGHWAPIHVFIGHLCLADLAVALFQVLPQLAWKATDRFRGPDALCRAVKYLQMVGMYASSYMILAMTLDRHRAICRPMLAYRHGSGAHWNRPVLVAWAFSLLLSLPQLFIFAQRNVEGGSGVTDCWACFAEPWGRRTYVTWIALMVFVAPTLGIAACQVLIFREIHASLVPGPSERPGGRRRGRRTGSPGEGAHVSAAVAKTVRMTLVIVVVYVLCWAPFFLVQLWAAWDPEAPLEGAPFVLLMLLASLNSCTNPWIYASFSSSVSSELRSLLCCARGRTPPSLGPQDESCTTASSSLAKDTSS
How it was run: (§2)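 Inhibition of [3H]AVP binding to membranes from CHO cells expressing human V1a receptors or from LV2 cells transfected with human V2 receptors; IC50 values are means of two to five (or three) experiments.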

[3] = target: Vasopressin V1a receptor (Rattus norvegicus) (UniProt P30560); assay: Agonist activity at V1a receptor indicated by production of contractions in rat tail arteries; assay type: functional, tissue-based
Vasopressin V1a receptor (Rattus norvegicus), sequence (P30560 whole entry, looked up): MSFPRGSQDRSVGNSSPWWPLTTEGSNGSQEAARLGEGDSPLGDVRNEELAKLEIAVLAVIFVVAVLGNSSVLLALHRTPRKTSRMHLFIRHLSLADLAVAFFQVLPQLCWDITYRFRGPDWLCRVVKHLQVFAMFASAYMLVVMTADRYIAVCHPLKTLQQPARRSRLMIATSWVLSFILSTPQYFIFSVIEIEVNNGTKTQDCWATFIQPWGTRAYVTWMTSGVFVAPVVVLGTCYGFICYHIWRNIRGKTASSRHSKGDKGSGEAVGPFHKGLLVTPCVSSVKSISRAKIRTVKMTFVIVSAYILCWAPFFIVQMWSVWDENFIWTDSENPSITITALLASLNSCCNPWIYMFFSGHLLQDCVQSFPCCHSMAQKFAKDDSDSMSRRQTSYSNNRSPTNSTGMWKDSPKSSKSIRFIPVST

Rattus norvegicus [4] = assay: Antidiuretic effect measured as increase in osmolality over control in water-loaded Sprague-Dawley rat at 10 mg/kg, po; assay type: functional, Urine; how it was run: as §1
Vasopressin V1a receptor [5] = target: Vasopressin V1a receptor (Rattus norvegicus, UniProt P30560); assay: Antagonism of AVP-induced response at V1a receptor in isolated rat tail arteries; assay type: functional, tissue-based
Vasopressin V1a receptor (Rattus norvegicus, UniProt P30560), sequence (P30560 whole entry): as the sequence (P30560 whole entry, looked up) above

Vasopressin V2 receptor [6] = target: T2, Vasopressin V2 receptor; assay: Binding to human V2 receptor expressed in LV2 cells by cAMP production; assay type: functional, cell-based
[7] = target: T3, Oxytocin receptor (Rattus norvegicus) (UniProt P70536); assay: Agonist activity at OT receptor indicated by production of contractions in rat uterine strips; assay type: functional
T3 sequence (whole entry): T1 sequence (P70536 whole entry)

Vasopressin V1a receptor [8] = target: T4, Vasopressin V1a receptor (Homo sapiens, UniProt P37288); assay: Displacement of [3H]AVP from human V1a receptor expressed in CHO cells; assay type: cell-based; how it was run: as §2
Target sequence in this assay (P37288 whole entry): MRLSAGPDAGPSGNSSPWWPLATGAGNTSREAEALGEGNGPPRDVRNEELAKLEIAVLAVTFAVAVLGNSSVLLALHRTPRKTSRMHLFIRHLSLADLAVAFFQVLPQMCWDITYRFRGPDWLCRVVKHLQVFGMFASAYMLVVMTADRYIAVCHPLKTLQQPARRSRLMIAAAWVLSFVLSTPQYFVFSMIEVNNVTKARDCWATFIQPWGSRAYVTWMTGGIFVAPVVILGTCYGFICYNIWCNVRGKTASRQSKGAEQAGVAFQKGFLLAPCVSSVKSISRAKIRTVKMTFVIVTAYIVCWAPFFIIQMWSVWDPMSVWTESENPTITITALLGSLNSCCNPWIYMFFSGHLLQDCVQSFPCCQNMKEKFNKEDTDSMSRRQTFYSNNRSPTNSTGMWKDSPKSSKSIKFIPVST

Vasopressin V1a receptor [9] = target: T4, Vasopressin V1a receptor; assay: Displacement of [3H]AVP from human V1a receptor expressed in CHO cells at 0.1 uM; assay type: cell-based
Target sequence in this assay (P37288 whole entry, looked up): as the sequence (P37288 whole entry) above

Vasopressin V2 receptor [10] = target: T2, Vasopressin V2 receptor; assay: Displacement of [3H]AVP from human V2 receptor transfected in LV2 cells at 300 nM; assay type: cell-based
How it was run: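 Inhibition of [3H]AVP binding to membranes of LV2 cells transfected with human V2 receptors, reported as percent inhibition at 300 nM.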

Vasopressin V1a receptor [11] = target: T4, Vasopressin V1a receptor; assay: Displacement of [3H]AVP from human V1a receptor expressed in CHO cells at 1 uM; assay type: cell-based
Target sequence in this assay (P37288 whole entry, looked up): as the sequence (P37288 whole entry) above

Vasopressin V1a receptor [12] = target: T4, Vasopressin V1a receptor; assay: Displacement of [3H]AVP from human V1a receptor expressed in CHO cell membrane at 10 uM; assay type: cell membranes
Target sequence in this assay (P37288 whole entry, looked up): as the sequence (P37288 whole entry) above

Cc1ccn(-c2ccc(C(=O)N3Cc4cccnc4Nc4ccccc43)c(C(F)(F)F)c2)n1
IC50 (Oxytocin receptor): 1260 nM
ED50 (Rattus norvegicus [1]): 0.1 mg/kg
Activity (Rattus norvegicus [1]): 87%
IC50 (Vasopressin V2 receptor [2]): 493 nM
Activity [3]: inactive
Activity (Rattus norvegicus [4]): 239%
IC50 (Vasopressin V1a receptor [5]): > 30 µM
EC50 (Vasopressin V2 receptor [6]): 1.67 nM
Activity [7]: inactive
IC50 (Vasopressin V1a receptor [8]): 5950 nM

Cc1ccnn1-c1ccc(C(=O)N2Cc3cccnc3Nc3ccccc32)c(C(F)(F)F)c1
Activity (Rattus norvegicus [1]): 25%
IC50 (Vasopressin V2 receptor [2]): 413 nM
Activity (Rattus norvegicus [4]): 4%
inhibition (Vasopressin V1a receptor [9]): 11%

O=C(c1ccc(-n2ccc(C(F)(F)F)n2)cc1C(F)(F)F)N1Cc2cccnc2Nc2ccccc21
Activity (Rattus norvegicus [1]): 69%
Activity (Rattus norvegicus [4]): 183%
inhibition (Vasopressin V2 receptor [10]): -7%

CC(C)(C)c1ccn(-c2ccc(C(=O)N3Cc4cccnc4Nc4ccccc43)c(C(F)(F)F)c2)n1
Activity (Rattus norvegicus [1]): 6%
Activity (Rattus norvegicus [4]): -7%
inhibition (Vasopressin V2 receptor [10]): 26%

Cc1n[nH]c(-c2ccc(C(=O)N3Cc4cccnc4Nc4ccccc43)c(Cl)c2)n1
Activity (Rattus norvegicus [1]): 86%
Activity (Rattus norvegicus [4]): 516%

O=C(c1ccc(-n2ccc(-c3ccncc3)n2)cc1Br)N1Cc2cccnc2Nc2ccccc21
Activity (Rattus norvegicus [1]): 24%
Activity (Rattus norvegicus [4]): 11%
inhibition (Vasopressin V2 receptor [10]): 26%

Cc1ccn(-c2ccc(C(=O)N3Cc4cccnc4Nc4ccccc43)c(Br)c2)n1
Activity (Rattus norvegicus [1]): 85%
IC50 (Vasopressin V2 receptor [2]): 296 nM
Activity (Rattus norvegicus [4]): 247%
inhibition (Vasopressin V1a receptor [11]): 30%

Cc1ccn(-c2ccc(C(=O)N3Cc4cccnc4N(C)c4ccccc43)c(Cl)c2)n1
Activity (Rattus norvegicus [1]): 71%
IC50 (Vasopressin V2 receptor [2]): 475 nM
Activity (Rattus norvegicus [4]): 275%
inhibition (Vasopressin V1a receptor [11]): 20%

Cc1ccn(-c2ccc(C(=O)N3Cc4cccnc4N(C)c4ccccc43)c(C(F)(F)F)c2)n1
Activity (Rattus norvegicus [1]): 72%
Activity (Rattus norvegicus [4]): 198%
inhibition (Vasopressin V2 receptor [10]): 10%
inhibition (Vasopressin V1a receptor [12]): 32%

CN1c2ccccc2N(C(=O)c2ccc(-c3ccn(C)n3)cc2Cl)Cc2cccnc21
Activity (Rattus norvegicus [1]): 10%
Activity (Rattus norvegicus [4]): -11%

Cc1ccn(-c2ccc(C(=O)N3Cc4cccnc4Nc4ccccc43)c(F)c2)n1
Activity (Rattus norvegicus [1]): 59%
IC50 (Vasopressin V2 receptor [2]): 933 nM
Activity (Rattus norvegicus [4]): 272%

CCOc1ccc(C[C@H]2NC(=O)CCSSC[C@@H](C(=O)N3CCC[C@H]3C(=O)N[C@@H](CCCN)C(=O)NCC(N)=O)NC(=O)[C@H](CC(N)=O)NC(=O)[C@H]([C@@H](C)O)NC(=O)[C@H]([C@@H](C)CC)NC2=O)cc1 [ATOSIBAN] ([Mpa][dY](Et)ITNCP[Orn]G-NH2; disulfide 1-6)
IC50 (Oxytocin receptor): 12 nM

Cc1ccn(-c2ccc(C(=O)N3Cc4cccnc4Nc4ccccc43)c(Cl)c2)n1
Activity (Rattus norvegicus [1]): 80%
IC50 (Vasopressin V2 receptor [2]): 91.5 nM
Activity (Rattus norvegicus [4]): 172%
inhibition (Vasopressin V1a receptor [11]): 38%

Cc1ccn(-c2ccc(C(=O)N3Cc4cccn4Cc4ccccc43)c(Cl)c2)n1
ED50 (Rattus norvegicus [1]): 0.14 mg/kg
Activity (Rattus norvegicus [1]): 74%
IC50 (Vasopressin V2 receptor [2]): 80 nM
Activity (Rattus norvegicus [4]): 286%
EC50 (Vasopressin V2 receptor [6]): 0.74 nM
IC50 (Vasopressin V1a receptor [8]): 778 nM

Cc1ccnn1-c1ccc(C(=O)N2Cc3cccnc3Nc3ccccc32)c(Cl)c1
Activity (Rattus norvegicus [1]): 61%
IC50 (Vasopressin V2 receptor [2]): 390 nM
Activity (Rattus norvegicus [4]): 189%

Cn1ccc(-c2ccc(C(=O)N3Cc4cccnc4Nc4ccccc43)c(Cl)c2)n1
Activity (Rattus norvegicus [1]): 76%
IC50 (Vasopressin V2 receptor [2]): 183 nM
Activity (Rattus norvegicus [4]): 134%
IC50 (Vasopressin V1a receptor [8]): 1780 nM

O=C(c1ccc(-n2ccc(C(F)(F)F)n2)cc1Cl)N1Cc2cccnc2Nc2ccccc21
Activity (Rattus norvegicus [1]): 72%
Activity (Rattus norvegicus [4]): 162%
inhibition (Vasopressin V2 receptor [10]): 13%

Cc1ccn(-c2cc(F)ccc2C(=O)N2Cc3cccnc3Nc3ccccc32)n1
Activity (Rattus norvegicus [1]): 63%
Activity (Rattus norvegicus [4]): 177%
inhibition (Vasopressin V2 receptor [10]): 5%

Source: ChEMBL document CHEMBL1149468, “Pyridobenzodiazepines: a novel class of orally active, vasopressin V2 receptor selective agonists” (Bioorg Med Chem Lett, 2006)
